# Results reported in PMC6896334 (Cell reports, 2019).
# Legend:
# Id1 crystals = biological target: T1, Id1 crystals (Mus musculus, UniProt P20067); assay: Exposure of Id1 crystals to compound; settings: DMSO alone had no such effect
# T1 sequence (P20067 51-104): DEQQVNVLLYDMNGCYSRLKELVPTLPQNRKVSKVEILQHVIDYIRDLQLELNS
# In short: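 Mouse Id1 (residues 51–104) crystals grown by hanging-drop vapour diffusion at 4°C. Protein at 2.8 mg/mL (20 mM Tris pH 8.0, 0.25 M NaCl, 5 mM DTT) was mixed 1:1 with reservoir of 0.1 M sodium citrate pH 6.5, 0.2 M magnesium acetate and 10% PEG8000.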
# HUVECs [1] = assay: HUVEC cell growth; format: cell-based, human; settings: 20 μM, 5 days
# In short: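 HUVECs seeded at 38,000 cells per 24-well well, in triplicate for each time point, with 20 µM test compound or DMSO. Viable cells were counted by trypan blue exclusion on days 1, 3 and 5 after seeding.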
# HCT116 cells = assay: HCT116 cell cycle analysis; format: cell-based, human; settings: HCT116, 40 μM, 4-24 hours
# In short: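 Cells exposed to test compound or DMSO, then trypsinised, PBS-washed and fixed in 70% ethanol at −20°C. After centrifugation and PBS wash, cells were stained in PI/RNase buffer for 15 min at room temperature. DNA content was analysed by flow cytometry.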
# HUVECs [2] = assay: HUVEC cell branching assay on matrigel; format: cell-based, human; settings: 0–40 μM, 18–20 h on matrigel, vs vehicle, p < 0.05
# In short: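 HUVECs (80,000 per well) in EGM-2 containing the test compound at the indicated concentration were plated on Matrigel pre-solidified for 30 min at 37°C. After 18–20 h, media was removed and wells were fixed in 10% buffered formalin for 15 min. Tubes were imaged by inverted microscope at 10x. Nodes, junctions, meshes and total branching length were scored by Angiogenesis Analyzer, n = 4 per concentration, Wilcoxon test.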
# E47 = biological target: T2, E47 (Homo sapiens, UniProt P15923); assay: Circular dichroism; format: binding; settings: AGX51 0, 10, 20, 50 μM
# T2 sequence (P15923 1-651 isoform P15923-2): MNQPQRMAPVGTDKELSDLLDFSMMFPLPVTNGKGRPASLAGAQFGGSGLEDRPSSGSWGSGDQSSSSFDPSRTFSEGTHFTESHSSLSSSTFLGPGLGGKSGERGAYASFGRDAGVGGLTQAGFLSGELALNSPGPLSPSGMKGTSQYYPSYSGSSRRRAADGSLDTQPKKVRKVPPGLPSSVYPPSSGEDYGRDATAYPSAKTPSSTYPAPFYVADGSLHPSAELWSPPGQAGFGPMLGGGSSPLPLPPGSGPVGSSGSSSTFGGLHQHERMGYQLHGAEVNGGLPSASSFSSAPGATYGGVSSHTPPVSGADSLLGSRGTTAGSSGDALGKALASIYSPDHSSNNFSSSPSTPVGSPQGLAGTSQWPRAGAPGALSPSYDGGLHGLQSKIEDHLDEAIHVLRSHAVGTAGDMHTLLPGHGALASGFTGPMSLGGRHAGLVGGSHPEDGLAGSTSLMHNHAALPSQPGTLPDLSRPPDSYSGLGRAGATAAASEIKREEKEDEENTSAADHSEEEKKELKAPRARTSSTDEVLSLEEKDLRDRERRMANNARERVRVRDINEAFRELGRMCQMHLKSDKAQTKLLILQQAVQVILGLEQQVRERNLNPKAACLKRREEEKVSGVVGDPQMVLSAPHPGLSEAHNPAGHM
# Water solubility = format: physicochemical
# E protein binding = assay: EMSA on whole cell lysates from HCT116 cells; format: cell-based, human; settings: HCT116, 40 μM, 24 h
# ID1, ID2, ID3, and ID4 = assay: Western blot for ID proteins in HCT116 cells; format: cell-based, human; settings: HCT116, 40 μM, 0-48 hours
# [3] = Concentration of AGX51 in the eyes after i.p. dosing; format: in vivo, mouse
# In short: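 Test compound given i.p. at 30 mg/kg. Eyes were dissected at time points over 24 h, extracted, and compound content per eye measured by mass spectrometry.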
# Id1 (59–104) = biological target: T3, Id1 (59–104) (Mus musculus, UniProt P20067); assay: UV crosslinking of AGX51-XL2 to purified Id1 and mass spectrometry; format: binding; settings: 10-fold excess of AGX51
# T3 sequence (P20067 59-104): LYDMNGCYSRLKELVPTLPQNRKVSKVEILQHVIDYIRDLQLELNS
# In short: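 Purified Id1 (aa 59–104, 1 µg) was mixed in the dark with 19.7 ng of a benzophenone photoreactive test-compound analog in DMSO and UV-irradiated for 20 min, with a no-UV control. Samples were run in the dark on a 15% denaturing gel and silver stained. Bands were excised for mass spectrometry.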
# Cyclin D1 = assay: Western blot for Cyclin D1 in HCT116 cells; format: cell-based, human; settings: HCT116, 40 μM, 0-48 hours
compound,measurement,setting,value
"CCC(=O)N(CCC(c1ccc2c(c1)OCO2)c1ccccc1OC)Cc1ccccc1 (stereo not drawn) [AGX51, N-(3-(benzo[d][1,3]dioxol-5-yl)-3-(2-methoxyphenyl)propyl)-N-benzylpropionamide]",effect on Id1 crystals,Id1 crystals,the crystals melted
same,cell viability / growth,HUVECs [1],reduced cell viability
same,cell cycle effect,HCT116 cells,G0/G1 growth arrest
same,"vascular branching (nodes, junctions, meshes, total branching length)",HUVECs [2],significantly impaired in a dose-dependent manner
same,interaction with E47 (CD),E47,no evidence of an interaction
same,water solubility,Water solubility,water insoluble
same,E protein binding in cell lysates,E protein binding,small increase in E protein binding
same,"ID1, ID2, ID3 and ID4 protein levels","ID1, ID2, ID3, and ID4","reduced levels of ID1, ID2, ID3, and ID4"
same,half-life,"[3]; male, BALB/c, mouse, eye, ip, 30 mg/kg",3.7 h
same,maximum concentration in the eye,"[3]; mice, i.p. 30 mg/kg, after 30 min",~ 4 ng/eye
same,AGX51-XL2 binding to Id1 in the presence of competitor,Id1 (59–104),significant decrease in AGX51-XL2 binding to Id1
same,Cyclin D1 levels,Cyclin D1,reduction in Cyclin D1 levels
